Source: ChEMBL document CHEMBL5724801, “EUbOPEN Chemogenomics Library - Multiplex” (2024)
“And” between values parts separate entries of the source, which are not always exact repeats. Identical values can stand only once.

System: HEK-293T
Experiment: Multiplex assay against HEK293T
Assay type: toxicity, cell-based
Settings: human
Procedure, shortened: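 Tubulin, mitochondrial-mass and membrane-permeability phenotypes are per cents of healthy-nucleus cells. Cells were gated by CellPathfinder machine learning into Hoechst high-intensity objects or normal cells, normal cells into healthy, pyknosed or fragmented nuclei, and pyknosed cells into mitotic or apoptotic. Before that, live cells stained at seeding with Hoechst33342, BioTracker Green Microtubule Cytoskeleton Dye, MitoTracker Red and Annexin V Alexa Fluor 680 were imaged on a CQ1 microscope at 37°C and 5% CO2 after compound addition.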

[1] = 12 h, 1 µM, compound concentration 1 uM
[2] = 12 h, 10 µM, compound concentration 10 uM
[3] = 24 h, 1 µM, compound concentration 1 uM
[4] = 24 h, 10 µM, compound concentration 10 uM
[5] = 48 h, 1 µM, compound concentration 1 uM
[6] = 48 h, 10 µM, compound concentration 10 uM

O=C(CCCc1ccccc1)Nc1nc2ccccc2c(=O)s1
Population Apoptotic (%) [1]: 30% and 43% | Population Fragmented Nuclei (%) [1]: 4% and 7% | Population Healthy Nuclei (%) [1]: 83% and 74% | Population Hoechst High Intensity Objects (%) [1]: 6% and 13% | Population Membrane Permeable-Phenotype (%) [1]: 0% | Population Mitochondria Different-Phenotype (%) [1]: 37% and 63% | Population Mitotic Cells (%) [1]: 70% and 56% | Population Normal (%) [1]: 93% and 86% | Population Pyknosed Nuclei (%) [1]: 11% and 17% | Population Tubulin-Different-Phenotype (%) [1]: 32% and 36% | Total Cell Count [1]: 372 and 267 | Population Apoptotic (%) [2]: 30% and 44% | Population Fragmented Nuclei (%) [2]: 10% and 7% | Population Healthy Nuclei (%) [2]: 80% and 74% | Population Hoechst High Intensity Objects (%) [2]: 9% and 27% | Population Membrane Permeable-Phenotype (%) [2]: 0% | Population Mitochondria Different-Phenotype (%) [2]: 47% and 68% | Population Mitotic Cells (%) [2]: 69% and 55% | Population Normal (%) [2]: 90% and 72% | Population Pyknosed Nuclei (%) [2]: 9% and 17% | Population Tubulin-Different-Phenotype (%) [2]: 27% and 26% | Total Cell Count [2]: 555 and 371 | Population Apoptotic (%) [3]: 20% and 45% | Population Fragmented Nuclei (%) [3]: 8% and 9% | Population Healthy Nuclei (%) [3]: 81% and 78% | Population Hoechst High Intensity Objects (%) [3]: 5% and 8% | Population Membrane Permeable-Phenotype (%) [3]: 1% and 0% | Population Mitochondria Different-Phenotype (%) [3]: 21% and 38% | Population Mitotic Cells (%) [3]: 79% and 54% | Population Normal (%) [3]: 94% and 91% | Population Pyknosed Nuclei (%) [3]: 10% and 12% | Population Tubulin-Different-Phenotype (%) [3]: 15% and 13% | Total Cell Count [3]: 538 and 370 | Population Apoptotic (%) [4]: 33% and 52% | Population Fragmented Nuclei (%) [4]: 10% and 8% | Population Healthy Nuclei (%) [4]: 80% | Population Membrane Permeable-Phenotype (%) [4]: 0% | Population Mitochondria Different-Phenotype (%) [4]: 38% and 47% | Population Mitotic Cells (%) [4]: 66% and 47% | Population Normal (%) [4]: 93% and 75% | Population Pyknosed Nuclei (%) [4]: 9% and 11% | Population Tubulin-Different-Phenotype (%) [4]: 29% and 20% | Total Cell Count [4]: 661 and 444 | Population Apoptotic (%) [5]: 20% and 38% | Population Fragmented Nuclei (%) [5]: 11% and 10% | Population Healthy Nuclei (%) [5]: 82% and 80% | Population Hoechst High Intensity Objects (%) [5]: 2% and 4% | Population Membrane Permeable-Phenotype (%) [5]: 1% and 0% | Population Mitochondria Different-Phenotype (%) [5]: 15% and 28% | Population Mitotic Cells (%) [5]: 79% and 61% | Population Normal (%) [5]: 97% and 95% | Population Pyknosed Nuclei (%) [5]: 6% and 8% | Population Tubulin-Different-Phenotype (%) [5]: 11% and 13% | Total Cell Count [5]: 820 and 534 | Population Fragmented Nuclei (%) [6]: 14% and 13% | Population Healthy Nuclei (%) [6]: 79% and 77% | Population Hoechst High Intensity Objects (%) [6]: 4% and 11% | Population Membrane Permeable-Phenotype (%) [6]: 0% and 1% | Population Mitochondria Different-Phenotype (%) [6]: 21% and 30% | Population Mitotic Cells (%) [6]: 77% and 31% | Population Normal (%) [6]: 95% and 88% | Population Pyknosed Nuclei (%) [6]: 6% and 9% | Population Tubulin-Different-Phenotype (%) [6]: 16% | Total Cell Count [6]: 984 and 567

CN(C)CCCc1cc(C(=O)Nc2ccc(-c3ccncc3)cc2)ccc1O.Cl.Cl
Population Apoptotic (%) [1]: 27% and 37% | Population Fragmented Nuclei (%) [1]: 5% | Population Healthy Nuclei (%) [1]: 79% and 82% | Population Hoechst High Intensity Objects (%) [1]: 9% and 8% | Population Membrane Permeable-Phenotype (%) [1]: 0% | Population Mitochondria Different-Phenotype (%) [1]: 48% and 58% | Population Mitotic Cells (%) [1]: 72% and 62% | Population Normal (%) [1]: 90% and 91% | Population Pyknosed Nuclei (%) [1]: 14% and 11% | Population Tubulin-Different-Phenotype (%) [1]: 37% and 14% | Total Cell Count [1]: 358 and 367 | Population Apoptotic (%) [2]: 31% and 60% | Population Fragmented Nuclei (%) [2]: 10% and 11% | Population Healthy Nuclei (%) [2]: 81% and 77% | Population Hoechst High Intensity Objects (%) [2]: 6% and 9% | Population Membrane Permeable-Phenotype (%) [2]: 0% and 2% | Population Mitochondria Different-Phenotype (%) [2]: 49% and 63% | Population Mitotic Cells (%) [2]: 68% and 39% | Population Normal (%) [2]: 93% and 90% | Population Pyknosed Nuclei (%) [2]: 7% and 11% | Population Tubulin-Different-Phenotype (%) [2]: 33% | Total Cell Count [2]: 460 and 391 | Population Apoptotic (%) [3]: 25% | Population Fragmented Nuclei (%) [3]: 11% and 9% | Population Healthy Nuclei (%) [3]: 78% and 83% | Population Hoechst High Intensity Objects (%) [3]: 5% | Population Membrane Permeable-Phenotype (%) [3]: 1% and 0% | Population Mitochondria Different-Phenotype (%) [3]: 26% and 32% | Population Mitotic Cells (%) [3]: 74% and 75% | Population Normal (%) [3]: 94% | Population Pyknosed Nuclei (%) [3]: 10% and 6% | Population Tubulin-Different-Phenotype (%) [3]: 21% and 9% | Total Cell Count [3]: 542 and 486 | Population Apoptotic (%) [4]: 32% and 47% | Population Fragmented Nuclei (%) [4]: 12% and 15% | Population Healthy Nuclei (%) [4]: 77% and 74% | Population Hoechst High Intensity Objects (%) [4]: 5% and 15% | Population Membrane Permeable-Phenotype (%) [4]: 0% | Population Mitochondria Different-Phenotype (%) [4]: 38% and 48% | Population Mitotic Cells (%) [4]: 67% and 52% | Population Normal (%) [4]: 94% and 84% | Population Pyknosed Nuclei (%) [4]: 9% | Population Tubulin-Different-Phenotype (%) [4]: 23% and 19% | Total Cell Count [4]: 588 and 505 | Population Apoptotic (%) [5]: 23% and 21% | Population Fragmented Nuclei (%) [5]: 11% and 16% | Population Healthy Nuclei (%) [5]: 81% and 75% | Population Hoechst High Intensity Objects (%) [5]: 2% and 5% | Population Membrane Permeable-Phenotype (%) [5]: 2% and 1% | Population Mitochondria Different-Phenotype (%) [5]: 19% and 24% | Population Mitotic Cells (%) [5]: 76% and 78% | Population Normal (%) [5]: 97% and 94% | Population Pyknosed Nuclei (%) [5]: 6% and 8% | Population Tubulin-Different-Phenotype (%) [5]: 14% and 13% | Total Cell Count [5]: 814 and 596 | Population Apoptotic (%) [6]: 29% and 58% | Population Fragmented Nuclei (%) [6]: 17% and 15% | Population Healthy Nuclei (%) [6]: 75% and 76% | Population Hoechst High Intensity Objects (%) [6]: 5% and 11% | Population Membrane Permeable-Phenotype (%) [6]: 1% and 0% | Population Mitochondria Different-Phenotype (%) [6]: 21% and 35% | Population Mitotic Cells (%) [6]: 70% and 41% | Population Normal (%) [6]: 94% and 88% | Population Pyknosed Nuclei (%) [6]: 6% and 7% | Population Tubulin-Different-Phenotype (%) [6]: 13% and 20% | Total Cell Count [6]: 883 and 641
